Results: PMC11483317 (Heliyon, 2024)
Entries after “also recorded” stand apart in the source; their conditions may differ.

What was measured:
[1] = system: brain capillary endothelial cells and astrocytes; details: cited from earlier work; for % of initial radioactivity in the abluminal medium: same bovine BBB model
brain DHA = details: normal adult mice, dietary; cited from earlier work
[2] = Passage / apparent permeability across hBLEC monolayer; format: in vitro ADME, human; details: human, pH 7.4, apparent coefficient permeability (Papp), 10 μM, 180 min after transport across hBLECs
Outline: (§1)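 Test lipid at 1 or 10 µM in 500 µL Ringer–HEPES (pH 7.4) on the luminal side of hBLEC/pericyte co-culture inserts. Inserts moved to fresh 1.5 mL buffer wells at 30, 60, 120 and 180 min. Media lipids extracted by Bligh–Dyer and quantified by C18 LC-MS. %/min = quantity crossed ÷ initial luminal quantity ÷ time. Papp calculated per an earlier method. Mean ± SD, n = 3.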

hBLECs [3] = assay: as above; format: in vitro ADME, human
Outline: as §1

brain = details: 20-days-old rats, tail vein perfusion 30 s; cited from earlier work
hBLECs [4] = assay: Intracellular accumulation in hBLECs, LC-MS; format: in vitro ADME, human; details: 180 min after incubation
Outline: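 Human BBB model: cord-blood CD34+-derived endothelial cells on PET inserts, co-cultured ≥6 days with brain pericytes (37 °C, 5% CO2) to give hBLECs. Test lipid at 1 or 10 µM in 500 µL Ringer–HEPES (pH 7.4), luminal side, for 180 min. Cell lipids extracted by Folch method, quantified by C18 LC-MS, and expressed as % of initial concentration. Triplicates.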

[5] = system: hBLECs of the human BBB model; assay: Toxicity assessment: hBLEC monolayer tightness by Lucifer yellow permeability; format: cell-based
Outline: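 Integrity check run alongside transport, on PET inserts in Ringer–HEPES (pH 7.4, 37 °C). Lucifer yellow added luminally with test lipid (1 and 10 µM) or 1% DMSO as toxicity control. Abluminal sampled at 30–180 min, luminal at 180 min. Fluorescence read at ex 490/em 525 nm. Permeability divided by 1.12 cm² insert area gives Pe (cm/min), compared with untreated cells. Mean ± SD, n = 3.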

CC/C=C\C/C=C\C/C=C\C/C=C\C/C=C\C/C=C\CCC(=O)OC(COC(C)=O)COP(=O)([O-])OCC[N+](C)(C)C (stereo not drawn) [AceDoPC, 1-acetyl,2-docosahexaenoyl-glycerophosphocholine]
% of initial radioactivity in the abluminal medium [1]: 7.5%

CC/C=C\C/C=C\C/C=C\C/C=C\C/C=C\C/C=C\CCC(=O)O [DHA, Docosahexaenoic acid]
increase of levels of brain DHA (brain DHA): did not significantly increase | Papp at 180 min, 10 μM [2]: 26 ×10⁻⁶ cm/s | percentage of passage per min (lipids recovered in abluminal medium) (hBLECs [3]; 10 μM, 30 min post-incubation): 0.54% | percentage of passage per min (lipids recovered in abluminal medium) (hBLECs [3]; 10 μM, 120 min post-incubation): 0.40% | apparent coefficient permeability (Papp) (hBLECs [3]; 10 μM, 180 min after transport across hBLECs): 26.04 ×10⁻⁶ cm/s | percentage of passage per minute (constant) (hBLECs [3]; constant over the 180 min transport): around 0.5 % per minute | % of initial radioactivity in abluminal medium ([1]; 5 μM, incubation 240 min): 5% | % of initial radioactivity in the abluminal medium [1]: 4.5% | recovered in the brain, % of injected radioactivity (brain): 0.3–0.4% | intracellular accumulation in hBLECs (hBLECs [4]; 1 μM): lower than the limit of detection; also recorded: under the limit of quantification | intracellular accumulation in hBLECs (hBLECs [4]; 10 μM): 3.11 ± 1.24% | toxicity towards hBLECs (from LY permeability) ([5]; 10 μM): absence of toxicity

CC/C=C\C/C=C\C/C=C\C/C=C\C/C=C\C/C=C\CCC(=O)O[C@H](COC(=O)CCCCCCCCCCCCCCC)COP(=O)([O-])OCC[N+](C)(C)C [PC-DHA, 1-palmitoyl,2-docosahexaenoyl-sn-glycero-3-phosphatidylcholine]
% of initial radioactivity in the abluminal medium [1]: 4%

Lucifer Yellow
BBB permeability to Lucifer yellow (control permeability) ([5]; control cells, absence of test lipids, 180 min): 0.55 ± 0.06 x 10^−3 cm min^−1
